# The sample as a whole holds a higher share of hits than the screen did.
# PostGolgi yeast = growth inhibition of a yeast mutant, post-Golgi transport screen. post-Golgi transport phenotypic cell assay. hit rate 0.9% among 98,000. inhibition, % at 10 µM;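 note: yeast cells grown in 1536-well plates; yeast grown about 18 h at 30C before absorbance read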
# PostGolgi ctrl = inhibits growth of the yeast control strain; efflux-deficient yeast background strain, growth absorbance A615, 16 h; inhibition, % at 10 µM; hit rate 5% among 98,000; AID 738
# BB579 growth dn = reduces growth of yeast BB579 in restrictive medium. inhibition, % at 10 µM. hit rate 0.51% among 140,000. S. cerevisiae BB579 growth, OD615, 48 h;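 active = inhibition above a set limit, 3 SD over the mean compound inhibition, cut at about 44% in these data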
#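 test system = yeast BB579 (DeaD) | buffer or medium = restrictive CSMM-D medium | doses = single compound dose of 10 µM, 0.25% DMSO final | times = 4 h preincubation and 48 h exposure at 30 °C | technique = culture absorbance at 615 nm | benchmarks = amphotericin B 10 µg/mL, positive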
# Yeast life ext = yeast lifespan extension | hit rate 0.68% among 130,000 | AID 775 | S. cerevisiae growth with nicotinamide, OD615; deaD strain in restrictive glucose medium | inhibition of the nicotinamide effect, % at 10 µM;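 active = inhibition above a set limit, placed 3 SD over the median of all compounds, cut at about 26% in these data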
#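 assay system = DeaD-strain S. cerevisiae | buffer or medium = restrictive glucose medium | reagent = 1.5 mM nicotinamide | compound = 10 µM single point, 0.25% DMSO | incubation = 48 h compound exposure at 30 °C, humidified | signal = OD615 measurement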
# Hits are given with their value; . = inactive; / = no result shown. Cut-off read from the data, not from the text of the source, unless noted: active = inhibition above about 30%; inactive = the rest.
SMILES,PostGolgi yeast,PostGolgi ctrl,BB579 growth dn,Yeast life ext
O=C(NC1CCCCCC1)c1cccc(N2CCCC2=O)c1,.,.,.,.
COc1ccc2c(c1)CCc1c(C(=O)N3CCOCC3)noc1-2,.,.,.,.
COc1ccc(-n2c(-c3ccccc3)nc(=S)c3c2CCCC3)cc1,.,64,.,.
Cc1ccc(-c2noc(CSc3nnnn3C3CCCCC3)n2)cc1,.,40,.,.
CN=C(C)c1c(O)c2ccccc2oc1=O,.,.,.,.
C=CCSc1nc2ccccc2n1C(=O)/C=C/c1cc(OC)c(OC)c(OC)c1,.,38,.,.
O=C(COc1ccc2ccccc2c1Br)N1CCN(c2ccccn2)CC1,.,36.7,.,.
CCn1c(=O)c2ccccc2n2c(SCC(=O)N3CCCc4ccccc43)nnc12,.,.,.,38.9
CC1CCN(c2nc(/C=C/c3ccccc3)nc3ccccc23)CC1,/,/,91,.
COC(=O)c1nnn(-c2nonc2N)c1CSc1nc2ccccc2s1,.,60,.,.
CCCN(S(=O)(=O)c1ccc(OCC)cc1)S(=O)(=O)c1cccs1,.,.,.,.
CN(C(=O)c1cnc(N2CCN(c3ncccn3)CC2)c2ccccc12)c1ccc(Cl)cc1,.,73.3,.,.
O=C(Nc1nnc(-c2ccc(Cl)cc2)o1)c1ccc(N2C(=O)CCC2=O)cc1,/,/,.,.
O=C1C2ON(c3ccccc3)C(c3ccncc3)C2C(=O)N1c1ccccc1 (configuration not stated),.,.,.,.
CCC(C)C(NC(=O)c1ccc(Cl)cc1Cl)C(=O)O (configuration not stated),/,/,.,.
O=C1CC(c2cccc(Cl)c2)CC(O)=C1C=Nc1cccc(Cl)c1 (configuration not stated),/,/,.,29
CCOC(=O)c1c(C)n(O)c2ccc(Cl)cc2c1=O,.,.,.,.
CCC(c1nnnn1Cc1cccs1)N1CCN(c2nc3ccccc3s2)CC1 (configuration not stated),.,31.6,.,.
c1ccc2c(c1)[nH]c1c(N3CCCC3)ncnc12,.,.,.,.
Cn1nnc2cc(C(=O)NC3CCCCC3)ccc21,.,.,.,.
CC(C)Cn1c(-c2csc3c2CCCC3)n[nH]c1=S,.,.,.,.
CCn1c(CNc2ccc(C(=O)O)cc2)nc2ccccc21,39,.,.,.
Cc1cccc(OCCNc2cc(N3CCN(C)CC3)ccc2[N+](=O)[O-])c1,/,/,.,.
CC(C)(C)c1cnnn1-c1ccc(NC(=O)c2ccc3c(c2)OCO3)cc1,.,.,.,.
CC(C)(C)n1nc(-c2ccc(Cl)cc2)c2c(N)ncnc21,.,65,83,.
SMILES,PostGolgi yeast,PostGolgi ctrl,BB579 growth dn,Yeast life ext
Nc1cccc2nc3ccccc3cc12,.,.,59,.
CC(C)N(Cc1nc(-c2ccc(Cl)cc2)no1)C(=O)CN(C)S(=O)(=O)c1ccc(Cl)cc1,.,52,.,.
O=S(=O)(NCc1csc(-c2ccccc2)n1)c1ccc(Cl)s1,.,33,.,.
C=C(CC)C(=O)c1ccc(OCC(=O)O)c(Cl)c1Cl,/,/,.,58
Cc1ccc(C)n1CCN1CCN(CC(=O)Nc2ccc(S(N)(=O)=O)cc2)CC1,.,36.5,.,.
CCOc1ccccc1NC(=O)CCN1CCN(S(=O)(=O)c2ccc(Br)cc2)CC1,.,.,.,.
CC(=O)c1c(C(C)=O)c(C)n(NC(=O)c2ccccc2Cl)c1C,.,.,.,.
CC(C)N(C(=S)Nc1cc(S(=O)(=O)N2CCOCC2)ccc1Cl)c1ccccc1,/,/,.,40
Cc1cccc2c(CC(=O)Nc3ccccc3)noc12,/,/,.,.
Cc1ccc(-n2nnc3c(=O)n(CC(=O)N4CCC(C)CC4)cnc32)cc1,.,.,43,.
Cc1cc(NC(=O)c2c(F)cccc2F)n(-c2nc3ccccc3[nH]2)n1,.,30,.,.
Clc1ccc(-c2nnc3ccccn23)cc1,.,.,.,.
CCC(NS(=O)(=O)c1c(C)[nH]c(=O)[nH]c1=O)C12CC3CC(CC(C3)C1)C2 (configuration not stated),.,.,.,.
O=C(N/N=C/c1cccc(OC(=O)N2CCOCC2)c1)c1cccs1,/,/,.,.
Clc1cc(Cl)c(OCc2nc(-c3ccccn3)no2)cc1Cl,.,.,.,.
O=C(c1ccccc1)C(CCC(CN1CCOCC1)C(=O)c1ccccc1)CN1CCOCC1 (configuration not stated),.,41,.,.
Cc1cccc(-n2c(SCc3cc(=O)n4ccsc4n3)nc3ccccc32)c1,.,33,.,.
Cc1nc(SCC(=O)Nc2ccc(Cl)cc2[N+](=O)[O-])nc(C)c1C,/,/,.,.
COc1cc(-n2nnnc2SCC(=O)N2CCN(c3ccc(F)cc3)CC2)c(OC)cc1Cl,.,38,.,.
COc1ccc2c(c1)-c1c(sn(-c3ccc(OC)c(OC)c3)c1=S)C(C)(C)N2,.,38,.,.

# Screening results (PubChem)
